TRPC6 act: activates the mouse TRPC6 cation channel; B-score at 10 µM; AID 2550; 310,000 compounds, 0.13% hits; Q61143; HEK293-TRPC6 membrane potential dye fluorescence; stronger effect = higher value;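 active = B-score of the integrated fluorescence ratio above library mean plus 3 SD, and starting fluorescence ratio within library mean plus 5 SD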;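 also: higher score means more depolarization so channel activation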
TRPC4 agonist: opens the mouse TRPC4 cation channel; Q9QUQ5; HEK293 TRPC4beta/mu-opioid, Fluo4 calcium fluorescence; stronger effect = higher value; B-score at 10 µM; 310,000 compounds, 0.49% hits;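 active = B-score above 5 SD of library B-scores, and initial fluorescence ratio not above library mean plus 5 SD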;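 also: positive B-score marks a calcium rise read as TRPC4 activation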
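System: HEK293 cells stably co-expressing mouse TRPC4beta and mu-opioid receptor; Schedule: Fluo4 dye loading 45 min at room temperature, 110 s recording; Detection: Fluo4 fluorescence, kinetic; Evaluation: B-scored integrated calcium fluorescence ratio; Controls: buffer (low) and maximal DAMGO (high).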
TRPC4 block: TRPC4 (mouse) channel inhibition | Q9QUQ5 | HEK293 TRPC4beta/mu-opioid, DAMGO-evoked Fluo4 calcium flux; stronger effect = lower value | B-score at 10 µM | 300,000 compounds, 0.39% hits;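 active = B-score over 3 SD under the library average, no early fluorescence shift, positive overall ratio signal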
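Material: HEK293 cells with stable TRPC4beta plus mu-opioid receptor expression / Probe or stimulus: DAMGO in two steps, submaximal then maximal / Compound: single concentration per test compound / Technique: kinetic Fluo4 fluorescence imaging of calcium influx / Read-out: per-well B score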
TRPC6 inh: inhibitors of mouse TRPC6 channel | Q61143 | HEK293-TRPC6, membrane potential dye, ACh-evoked depolarization; stronger effect = lower value | B-score at 10 µM | 310,000 compounds, 1.1% hits;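 active = B-score under library mean minus 3 SD, initial fluorescence not abnormally high, positive integrated signal ratio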;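 also: B-score derived from integrated fluorescence ratio over the kinetic read; more negative B-score means stronger inhibition of depolarization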
TRPC4 potent: allosteric potentiators of mouse TRPC4 channel. Q9QUQ5. B-score at 10 µM. 310,000 compounds, 0.42% hits. HEK293 TRPC4beta/mu-opioid, DAMGO EC20, Fluo-4 Ca2+ flux; stronger effect = higher value;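 active = B-score of calcium response area above 5 SD of library B-scores, with initial fluorescence ratio within 5 SD of library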;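 also: B-score of integrated fluorescence ratio over time as area under calcium response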
Active calls of the source: *. A selection: hits, their analogues and other compounds. The true share with any hit is near 2.3%.

`COc1ccc(CN2CCCC(C(=O)Nc3cccc(-n4cnnn4)c3)C2)c(C)c1C` (centres undefined) gave TRPC6 act inactive, TRPC4 agonist inactive, TRPC4 block inactive, TRPC6 inh inactive and TRPC4 potent inactive.
`CC(C)CCN1CCN(Cc2ccsc2)CC1CCO` (centres undefined) gave TRPC6 act inactive, TRPC4 agonist inactive, TRPC4 block -8*, TRPC6 inh inactive and TRPC4 potent inactive.
Screening COc1ccc(C(=O)NNC(=S)NC(=O)c2ccc(Cl)cc2)cc1 returned TRPC6 act inactive, TRPC4 agonist 163*, TRPC4 block inactive, TRPC6 inh inactive and TRPC4 potent inactive.
For CC(C)CN1CCN(Cc2cccn2-c2cccnc2)CC1CCO (centres undefined) the results were TRPC6 act inactive, TRPC4 agonist inactive, TRPC4 block inactive, TRPC6 inh inactive and TRPC4 potent inactive.
`COc1cccc(NC(=O)COC(=O)CCCC2=NS(=O)(=O)c3ccccc3N2)c1` gave TRPC6 act inactive, TRPC4 agonist inactive, TRPC4 block inactive, TRPC6 inh inactive and TRPC4 potent inactive.
CCN1C(=O)C(CC(=O)Nc2ccc(OC)cc2)N(CCCN2CCN(c3ccc(OC)cc3)CC2)C1=S (centres undefined) was read as TRPC6 act inactive, TRPC4 agonist inactive, TRPC4 block inactive, TRPC6 inh inactive and TRPC4 potent inactive.
COc1cc(C(=O)NC(=S)NNC(=O)[C@H]2C[C@@H]2c2ccccc2)cc(OC)c1OC was read as TRPC6 act inactive, TRPC4 agonist 160*, TRPC4 block inactive, TRPC6 inh inactive and TRPC4 potent inactive.
Screening Cc1ccc(-c2cc(C(=O)N3CCC(C)CC3)c3ccccc3n2)cc1 returned TRPC6 act inactive, TRPC4 agonist inactive, TRPC4 block inactive, TRPC6 inh inactive and TRPC4 potent 12*.
`CCN(CC)C(=O)CSc1nc2c(sc(=S)n2Cc2ccco2)c(=O)n1-c1ccccc1` gave TRPC6 act inactive, TRPC4 agonist inactive, TRPC4 block inactive, TRPC6 inh inactive and TRPC4 potent inactive.
`CCN(CC)CCN(C(=O)CN1C(=O)c2ccccc2C1=O)c1nc2cc3c(cc2s1)OCO3` gave TRPC6 act inactive, TRPC4 agonist inactive, TRPC4 block inactive, TRPC6 inh -8.7* and TRPC4 potent inactive.
Screening CCn1c(N2CCN(S(=O)(=O)c3ccc(F)cc3)CC2)nc2ccccc21 returned TRPC6 act inactive, TRPC4 agonist inactive, TRPC4 block inactive, TRPC6 inh inactive and TRPC4 potent inactive.
Cc1ccc(OCC(=O)NC(=S)Nc2ccccn2)c(Br)c1 was read as TRPC6 act inactive, TRPC4 agonist inactive, TRPC4 block inactive, TRPC6 inh inactive and TRPC4 potent inactive.
Screening O=C(O)c1cccc(CSc2ncn[nH]2)c1 returned TRPC6 act inactive, TRPC4 agonist inactive, TRPC4 block inactive, TRPC6 inh inactive and TRPC4 potent inactive.
CCCCN(CC)CCNC(=O)C1CCCN(S(=O)(=O)c2cccc3nsnc23)C1 (centres undefined) was read as TRPC6 act inactive, TRPC4 agonist 73*, TRPC4 block inactive, TRPC6 inh inactive and TRPC4 potent inactive.
`Nc1cc(=O)[nH]c(SCC(=O)N2CCCCC2)n1` gave TRPC6 act inactive, TRPC4 agonist inactive, TRPC4 block inactive, TRPC6 inh inactive and TRPC4 potent inactive.
COc1ccc(CC(=O)NCCS(=O)(=O)N2CCN(c3ccccc3)CC2)cc1OC was read as TRPC6 act inactive, TRPC4 agonist inactive, TRPC4 block inactive, TRPC6 inh inactive and TRPC4 potent inactive.
For CCOc1cccc(CNCCO)c1OCc1ccc(Cl)cc1 the results were TRPC6 act inactive, TRPC4 agonist inactive, TRPC4 block -7*, TRPC6 inh inactive and TRPC4 potent inactive.
`CCc1ccc(C(=O)NNC(=O)c2ccc(=O)n(C)n2)cc1` gave TRPC6 act inactive, TRPC4 agonist inactive, TRPC4 block inactive, TRPC6 inh inactive and TRPC4 potent inactive.
CC1=CC(C)(C)N2C(=O)C3(SCC(=O)N3c3ccc(O)cc3)c3cc(C)cc1c32 (centres undefined) was read as TRPC6 act inactive, TRPC4 agonist inactive, TRPC4 block inactive, TRPC6 inh inactive and TRPC4 potent 10*.

Assay outcomes (PubChem BioAssay)
